Data published in ChEMBL document CHEMBL1153725, “Tetrahydroquinoline derivatives as CRTH2 antagonists” (Bioorg Med Chem Lett, 2009).

What was measured:
[1] = target: T1, Prostaglandin D2 receptor 2 (Homo sapiens, UniProt Q9Y5Y4); assay: Displacement of [3H]PGD2 from human CRTH2 receptor expressed in 293 cells by scintillation counting in presence of 0.5% BSA; type: cell-based, HEK293
T1 sequence (Q9Y5Y4 whole entry): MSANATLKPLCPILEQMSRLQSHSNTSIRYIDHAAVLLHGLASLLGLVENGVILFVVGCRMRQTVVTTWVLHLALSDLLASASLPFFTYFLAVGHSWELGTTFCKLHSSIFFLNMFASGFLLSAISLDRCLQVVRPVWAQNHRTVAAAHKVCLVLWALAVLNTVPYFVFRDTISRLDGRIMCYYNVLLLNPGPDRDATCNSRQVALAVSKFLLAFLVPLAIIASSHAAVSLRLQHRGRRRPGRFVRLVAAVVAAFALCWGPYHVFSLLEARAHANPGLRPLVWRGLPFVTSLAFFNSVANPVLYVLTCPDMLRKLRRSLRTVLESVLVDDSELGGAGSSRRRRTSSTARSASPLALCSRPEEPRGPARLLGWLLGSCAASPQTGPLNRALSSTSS
Method in brief: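 Whole-cell binding on 293 cells stably transfected with hCRTH2. [3H]-PGD2 incubated with cells plus increasing compound concentrations in binding buffer containing 0.5% BSA. Cells washed, bound label counted by scintillation, and the concentration giving 50% inhibition of binding taken as IC50. Means of three experiments.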

[2] = target: T1, Prostaglandin D2 receptor 2; assay: Displacement of [3H]PGD2 from human CRTH2 receptor expressed in 293 cells by scintillation counting in presence of 50% human plasma; type: cell-based, HEK293
Method in brief: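 Whole-cell binding on 293 cells stably transfected with hCRTH2, run in binding buffer containing 50% human plasma. [3H]-PGD2 incubated with cells and rising compound concentrations. After washing, cell-bound label measured by scintillation counting, and IC50 taken as the concentration halving binding. Means of three experiments.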

Eosinophil = assay: Inhibition of PGD2-induced human eosinophil shape change by flow cytometry; type: functional, cell-based
Method in brief: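 Enriched human eosinophils at 10^6 cells/mL in PBS with Ca2+/Mg2+, 0.1% BSA, 10 mM Hepes, 10 mM glucose. Antagonist or vehicle (0.05% DMSO) applied 10 min at room temperature, then 10 nM PGD2 for 10 min at 37 °C. Response expressed as % of maximal PGD2 response. Means of two experiments.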

[3] = target: T2, Prostaglandin D2 receptor (Homo sapiens, UniProt Q13258); assay: Displacement of [3H]PGD2 from human DP receptor expressed in 293 cells by scintillation counting in presence of 0.5% BSA; type: cell-based, HEK293
T2 sequence (Q13258 whole entry): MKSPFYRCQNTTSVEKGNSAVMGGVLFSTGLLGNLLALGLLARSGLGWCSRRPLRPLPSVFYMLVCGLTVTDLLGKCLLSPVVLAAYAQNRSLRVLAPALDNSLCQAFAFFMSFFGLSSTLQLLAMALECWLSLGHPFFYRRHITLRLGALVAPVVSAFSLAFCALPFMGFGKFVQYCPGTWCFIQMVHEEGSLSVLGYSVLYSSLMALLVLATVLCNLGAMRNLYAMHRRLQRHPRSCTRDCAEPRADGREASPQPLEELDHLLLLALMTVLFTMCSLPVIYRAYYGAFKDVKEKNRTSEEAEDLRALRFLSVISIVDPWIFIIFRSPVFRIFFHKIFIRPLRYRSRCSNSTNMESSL
Method in brief: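 hDP binding on stably transfected 293 cells. [3H]-PGD2 incubated with 293(hDP) cells and increasing compound concentrations in buffer with 0.5% BSA. After washing, remaining bound radioligand counted by scintillation, and IC50 read as the concentration giving 50% inhibition. Means of three experiments.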

Row | SMILES | IC50 [1] | also measured
1 | CC(=O)N(c1ccccc1)C1CC(C)Nc2ccccc21 (racemic) | > 50000 nM | –
2 | CCN(C(C)=O)C1CC(C)N(C(=O)c2ccccc2)c2ccccc21 (racemic) | 250 nM | –
3 | CC(=O)N(Cc1ccccc1)C1CC(C)N(C(=O)c2ccccc2)c2ccccc21 (racemic) | 430 nM | –
4 | CC(=O)N(c1ccccc1)C1CC(C)N(Cc2ccccc2)c2ccccc21 (racemic) | 200 nM | –
5 | CC(=O)N(c1ccccc1)C1CC(C)N(C(=O)Cc2ccccc2)c2ccccc21 (racemic) | 1750 nM | –
6 | CC(=O)N(c1ccccc1)C1CC(C)N(C(=O)OCc2ccccc2)c2ccccc21 (racemic) | 910 nM | –
7 | CC(=O)N(c1ccccc1)C1CC(C)N(C(=O)c2ccc(Oc3ccccc3)cc2)c2ccccc21 (racemic) | 13 nM | –
8 | CC(=O)N(c1ccccc1)C1CC(C)N(C(=O)c2ccc(C(C)(C)C)cc2)c2ccccc21 (racemic) | 34 nM | –
9 | CC1CC(N(C(=O)CCCC(=O)O)c2ccccc2)c2ccccc2N1C(=O)c1ccccc1 (racemic) | 22 nM | –
10 | CC1CC(N(C(=O)c2cccc(C(=O)O)c2)c2ccccc2)c2ccccc2N1C(=O)c1ccccc1 (racemic) | 40300 nM | –
11 | CC(=O)N(c1ccccc1)C1CC(C)N(C(=O)c2ccccc2C)c2ccccc21 (racemic) | 1420 nM | –
12 | CC(=O)N(c1ccccc1)C1CC(C)N(S(=O)(=O)c2ccccc2)c2ccccc21 (racemic) | 62000 nM | –
13 | CCCCC(=O)N(c1ccccc1)C1CC(C)N(C(=O)c2ccccc2)c2ccccc21 (racemic) | 64 nM | –
14 | CC1CC(N(C(=O)CCC(=O)O)c2ccccc2)c2ccccc2N1C(=O)c1ccccc1 (racemic) | 5 nM | IC50 [2]: 28 nM
15 | CC(=O)N(c1ccccc1)C1CC(C)N(C(=O)c2ccc(C)c(C)c2)c2ccccc21 (racemic) | 92 nM | –

Second part, led by results:

Row | IC50 [1] | SMILES | also measured
16 | 3 nM | C[C@H]1C[C@@H](N(C(=O)CCC(=O)O)c2ccccc2)c2ccccc2N1C(=O)c1ccccc1 | IC50 [2]: 9 nM; IC50 (Eosinophil): 0.77 nM; IC50 [3]: > 10000 nM
17 | 17 nM | CC(=O)N(c1ccccc1)[C@@H]1C[C@H](C)N(C(=O)c2ccccc2)c2ccccc21 | IC50 [2]: 440 nM; IC50 (Eosinophil): 141 nM; IC50 [3]: > 10000 nM
18 | 420 nM | CC(=O)N(c1ccccc1)[C@H]1C[C@@H](C)N(C(=O)c2ccccc2)c2ccccc21 | IC50 [2]: > 10000 nM
19 | 400 nM | C[C@@H]1C[C@H](N(C(=O)CCC(=O)O)c2ccccc2)c2ccccc2N1C(=O)c1ccccc1 | IC50 [2]: 39 nM
20 | 3620 nM | CC(=O)NC1CC(C)N(C(=O)c2ccccc2)c2ccccc21 (racemic) | –
21 | 210 nM | CC(=O)N(c1ccccc1)C1CC(C)N(C(=O)/C=C/c2ccccc2)c2ccccc21 (racemic) | –
22 | > 50000 nM | CC1CC(Nc2ccccc2)c2ccccc2N1C(=O)c1ccccc1 (racemic) | –
23 | 3170 nM | CCN(c1ccccc1)C1CC(C)N(C(=O)c2ccccc2)c2ccccc21 (racemic) | –
24 | 5500 nM | CC1CC(N(c2ccccc2)S(=O)(=O)c2ccccc2)c2ccccc2N1C(=O)c1ccccc1 (racemic) | –
25 | 105 nM | CC1CC(N(C(=O)c2ccccc2)c2ccccc2)c2ccccc2N1C(=O)c1ccccc1 (racemic) | –
26 | 26 nM | CC(=O)N(c1ccccc1)C1CC(C)N(C(=O)c2ccc(OC(F)(F)F)cc2)c2ccccc21 (racemic) | IC50 [2]: > 10000 nM
27 | 28 nM | COc1ccc(C(=O)N2c3ccccc3C(N(C(C)=O)c3ccccc3)CC2C)cc1 (racemic) | IC50 [2]: 130 nM
28 | 93 nM | CC(=O)N(c1ccccc1)C1CC(C)N(C(=O)c2ccc(Cl)cc2)c2ccccc21 (racemic) | –
29 | 43 nM | CC(=O)N(c1ccccc1)[C@@H]1C[C@H](C)N(C(=O)c2ccccc2)c2ccccc21 (racemic) | IC50 [2]: 1050 nM
30 | > 10000 nM | CC(=O)N(c1ccccc1)[C@H]1C[C@H](C)N(C(=O)c2ccccc2)c2ccccc21 (racemic) | –
31 | 540 nM | CC1CC(N(C(=O)CC(=O)O)c2ccccc2)c2ccccc2N1C(=O)c1ccccc1 (racemic) | –
32 | 2280 nM | CC1CC(N(C(=O)/C=C/C(=O)O)c2ccccc2)c2ccccc2N1C(=O)c1ccccc1 (racemic) | –
33 | 1460 nM | CCCCC(=O)N1c2ccccc2C(N(C(C)=O)c2ccccc2)CC1C (racemic) | –
34 | 74 nM | CC(=O)N(c1ccccc1)C1CC(C)N(C(=O)c2cccc(C)c2)c2ccccc21 (racemic) | –
35 | 41 nM | CC(=O)N(c1ccccc1)C1CC(C)N(C(=O)c2ccc(C)cc2)c2ccccc21 (racemic) | –
36 | 29 nM | CC1CC(N(C(=O)CCC(=O)ON)c2ccccc2)c2ccccc2N1C(=O)c1ccccc1 (racemic) | –
